ChEMBL document CHEMBL1137377, “Evaluation of azasterols as anti-parasitics” (J Med Chem, 2006)
pEC50: −log10 of the molar value.

What was measured:
[1] = test system: Trypanosoma brucei rhodesiense; assay: Antitrypanosomal activity against Trypanosoma brucei rhodesiense trypomastigotes; type: functional; conditions: read-out: ED50 (the source's name)
Procedure, shortened: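 Bloodstream-form STIB900 trypomastigotes grown in HMI-18 + 15% HIFCS at 37 °C, 5% CO2. Seeded at 2 × 10^5/mL onto drug dilutions (top 30 µg/mL) for 72 h. Alamar Blue read 5-6 h later by fluorescence (ex/em 530/585 nm). ED50 by curve fitting.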

Trypanosoma cruzi = assay: Antitrypanosomal activity against Trypanosoma cruzi trypomastigotes in CD1 mouse macrophage; type: functional; conditions: read-out: ED50 (the source's name)
Procedure, shortened: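 Starch-induced CD1 peritoneal macrophages plated at 4 × 10^5/mL, infected after 24 h with T. cruzi Tulahuan LAC-Z trypomastigotes. 24 h later, drug exposure for 3 days. ED50 by curve fitting.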

Leishmania donovani = assay: Antileishmanial activity against Leishmania donovani amastigotes in CD1 mouse macrophage; type: functional, organism-based; conditions: for pEC50: read-out: ED50 (the source's name)
Procedure, shortened: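 Peritoneal macrophages from starch-induced CD1 mice, kept 24 h in RPMI1640 + 10% HIFCS at 37 °C, 5% CO2. Infected with L. donovani MHOM/ET/67/L82 amastigotes from hamster spleen at 5 parasites:1 macrophage. After 24 h, drug exposure for 5 days, overlay replaced day 3. Top concentration 30 µg/mL, quadruplicate. Slides methanol-fixed, Giemsa-stained, counted microscopically. ED50 by curve fitting.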

KB = assay: Cytotoxicity against KB cell line; type: functional; conditions: Homo sapiens, read-out: TD50 (the source's name)
Plasmodium falciparum = assay: Antimalarial activity against Plasmodium falciparum 3D7; type: functional, organism-based; conditions: read-out: ED50 (the source's name)
Procedure, shortened: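 Synchronized ring-stage 3D7 culture at 1% parasitemia in RPMI 1640, 5% hematocrit, 37 °C, 5% CO2. Top final drug concentration 30 µg/mL. After 24 h, (3H)-hypoxanthine added (0.2 µCi/well), then 48 h further incubation. Plates freeze/thawed and harvested, and hypoxanthine uptake counted. ED50 by curve fitting.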

Compound	pEC50 [1]	pEC50 (Trypanosoma cruzi)	pEC50 (Leishmania donovani)	pEC50 (Plasmodium falciparum)	CC50 (KB)	ED50 (Leishmania donovani)
N=C(N)c1ccc(OCCCCCOc2ccc(C(=N)N)cc2)cc1 [PENTAMIDINE]	9.00	–	–	–	–	–
COC(=O)CNC[C@@H](C)[C@H]1CC[C@H]2C3CC=C4C[C@@H](OC(C)=O)CC[C@]4(C)[C@H]3CC[C@]12C (stereo partly drawn)	5.11	5.25	–	< 4.17	94.5 µM	–
C[C@]12CC[C@H](O)C[C@@H]1CC[C@@H]1[C@@H]2CC[C@@]2(C)[C@H]1CC[C@@H]2[C@@](C)(O)C1CCCCN1 (stereo partly drawn)	5.48	5.13	5.05	–	11.9 µM	–
C[C@H](CNCCC[C@H](NC(=O)OCc1ccccc1)C(=O)O)[C@H]1CC[C@H]2C3CC=C4C[C@@H](O)CC[C@]4(C)[C@H]3CC[C@]12C (stereo partly drawn)	< 4.28	< 4.28	–	4.29	417 µM	–
CC(=O)O[C@H]1CC[C@@]2(C)C(=CCC3[C@@H]4CC[C@H]([C@H](C)C(=O)NC[C@H](NC(=O)OC(C)(C)C)C(=O)O)[C@@]4(C)CC[C@@H]32)C1 (stereo partly drawn)	5.57	5.06	< 4.28	–	–	–
CC(=O)O[C@H]1CC[C@@]2(C)C(=CCC3[C@@H]4CC[C@H]([C@H](C)CNCCC[C@H](NC(=O)OCc5ccccc5)C(=O)O)[C@@]4(C)CC[C@@H]32)C1 (stereo partly drawn)	4.76	4.73	< 4.32	–	–	–
CCN(CC)CCCC(C)Nc1ccnc2cc(Cl)ccc12 (stereo not drawn) [CHLOROQUINE]	–	–	–	8.52	–	–
CC(=O)O[C@H]1CC[C@@]2(C)C(=CCC3[C@@H]4CC[C@H]([C@H](C)CNCCCCCCCC(=O)O)[C@@]4(C)CC[C@@H]32)C1 (stereo partly drawn)	5.04	4.68	–	< 4.24	59 µM	–
CC(=O)O[C@H]1CC[C@@]2(C)C(=CCC3[C@@H]4CC[C@H]([C@H](C)CNCC[C@H](NC(=O)OC(C)(C)C)C(=O)O)[C@@]4(C)CC[C@@H]32)C1 (stereo partly drawn)	< 4.28	4.88	< 4.28	–	–	–
pentostam	–	–	–	–	–	> 10 µM
CC(=O)O[C@H]1CC[C@@]2(C)C(=CCC3[C@@H]4CC[C@H]([C@H](C)CNC[C@H](NC(=O)OC(C)(C)C)C(=O)O)[C@@]4(C)CC[C@@H]32)C1 (stereo partly drawn)	< 4.27	5.33	< 4.27	–	–	–
CC(=O)O[C@H]1CC[C@@]2(C)C(=CCC3[C@@H]4CC[C@H]([C@H](C)C(=O)NCC[C@H](NC(=O)OC(C)(C)C)C(=O)O)[C@@]4(C)CC[C@@H]32)C1 (stereo partly drawn)	4.76	4.57	< 4.29	–	–	–

Second part, led by results:

pEC50 [1]	pEC50 (Trypanosoma cruzi)	pEC50 (Leishmania donovani)	pEC50 (Plasmodium falciparum)	Compound	CC50 (KB)	ED50 (Leishmania donovani)
5.88	< 4.30	< 4.30	–	C[C@H](C(=O)NCCC[C@H](NC(=O)OCc1ccccc1)C(=O)O)[C@H]1CC[C@H]2C3CC=C4C[C@@H](O)CC[C@]4(C)[C@H]3CC[C@]12C (stereo partly drawn)	32 µM	–
5.74	< 4.31	< 4.31	–	C[C@H](C(=O)NCCCC[C@H](NC(=O)OCc1ccccc1)C(=O)O)[C@H]1CC[C@H]2C3CC=C4C[C@@H](O)CC[C@]4(C)[C@H]3CC[C@]12C (stereo partly drawn)	276 µM	–
5.62	< 4.19	< 4.19	–	C[C@H](C(=O)NCCC[C@H](N)C(=O)O)[C@H]1CC[C@H]2C3CC=C4C[C@@H](O)CC[C@]4(C)[C@H]3CC[C@]12C (stereo partly drawn)	651 µM	–
< 4.13	< 4.13	–	< 4.13	C[C@H](C(=O)NCC(=O)O)[C@H]1CC[C@H]2C3CC=C4C[C@@H](O)CC[C@]4(C)[C@H]3CC[C@]12C (stereo partly drawn)	> 743 µM	–
< 4.14	< 4.14	–	< 4.14	C[C@H](C(=O)NCCC(=O)O)[C@H]1CC[C@H]2C3CC=C4C[C@@H](O)CC[C@]4(C)[C@H]3CC[C@]12C (stereo partly drawn)	615 µM	–
< 4.24	< 4.24	–	5.24	C[C@H](CNC[C@H](NC(=O)OC(C)(C)C)C(=O)O)[C@H]1CC[C@H]2C3CC=C4C[C@@H](O)CC[C@]4(C)[C@H]3CC[C@]12C (stereo partly drawn)	86.1 µM	–
